Measured values from ChEMBL document CHEMBL1142984, “Stabilization of G-quadruplex DNA and down-regulation of oncogene c-myc by quindoline derivatives” (J Med Chem, 2007).
Activity calls are given as the source filed them. The calls are words filed in the database; no cut-off is given here.

Assays:
[1] = Inhibition of Pu27 oligomer hybridization with Pu27rev at 18 uM by PCR stop assay
Outline: (§1)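 Test oligomer plus complementary strand ([…]) in 1×PCR buffer with 0.16 mM dNTP, 2.5 U Taq and derivative […]. Cycling: 94 C 3 min, then 30 cycles of 94 C 30 s, 58 C 30 s, 72 C 30 s. Products run on 15% nondenaturing polyacrylamide in 1×TBE, silver stained; quadruplex stabilization blocks extension.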

[2] = Inhibition of Pu27-13, 14 oligomer hybridization with Pu27rev at 36 uM by PCR stop assay; outline: as §1
[3] = Stabilization of Pu27 oligomer by inducing G-quadruplex formation assessed as inhibition of hybridization with Pu27rev by PCR stop assay; outline: as §1
[4] = Inhibition of Pu27 oligomer hybridization with Pu27rev at 36 uM by PCR stop assay; outline: as §1
Ramos = test: Inhibition of c-myc expression in Ramos cells at 10 uM; assay type: functional, cell-based; details: Homo sapiens
Outline: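 Ramos cells (about 1 × 105 seeded) treated with derivative at […] and harvested 24 h later alongside untreated cells. RNA reverse transcribed at 42 C for 60 min. PCR used […], 36 cycles (95/50/72 C, 1 min each). Products resolved on 1.5% agarose.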

[5] = Inhibition of Pu27 oligomer hybridization with Pu27rev at 6 uM by PCR stop assay; outline: as §1
HepG2 [6] = test: Growth inhibition in HepG2 cells after 5 days; assay type: functional, cell-based; details: Homo sapiens, HepG2, 120 h
Outline: (§2)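 Hep G2 cells in RPMI-1640 with 10% FBS at 37 C, 5% CO2. About 5000 cells seeded; compound ([…], freshly dissolved) added 24 h after plating and re-added at day 5. Cell counts and viability by trypan blue exclusion daily, days 1 to 8. IC50 calculated at days 5 and 7 of treatment.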

HepG2 [7] = test: Inhibition of c-myc expression in HepG2 cells at 50 uM; assay type: functional, cell-based; details: Homo sapiens
Outline: (§3)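 About 5 × 10^5 Hep G2 cells seeded, treated 24 h after plating with derivative (6.25 to 100 µM) for 24 h. Total RNA extracted and reverse transcribed at 42 C for 60 min. PCR used […], 500 µM dNTPs, 36 cycles (95/50/72 C, 1 min each). Products read on 1.5% agarose against β-actin.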

HepG2 [8] = test: Growth inhibition in HepG2 cells after 7 days; assay type: functional, cell-based; details: Homo sapiens, HepG2, 168 h; outline: as §2
HepG2 [9] = test: Inhibition of c-myc expression in HepG2 cells at 100 uM; assay type: functional, cell-based; details: Homo sapiens; outline: as §3

| Structure (SMILES) | Activity [1] | Activity [2] | Activity [3] | Activity [4] | Activity (Ramos) | Activity [5] | IC50 (HepG2 [6]) | Activity (HepG2 [7]) | IC50 (HepG2 [8]) | Activity (HepG2 [9]) |
| --- | --- | --- | --- | --- | --- | --- | --- | --- | --- | --- |
| CN(C)CCCNc1c2ccccc2nc2c1[nH]c1ccccc12 | Active | inactive | Active | – | – | – | – | – | – | – |
| OCCNc1c2ccccc2nc2c1oc1ccccc12 | – | inactive | Active | Active | – | – | – | – | – | – |
| CCN(CC)CCNc1c2ccccc2nc2c1oc1ccccc12 | Active | inactive | Active | – | – | – | – | – | – | – |
| CCN(CC)CCNc1c2ccccc2nc2c1[nH]c1ccccc12 | – | inactive | Active | – | Active | Active | 200 nM | Active | 300 nM | – |
| OCCCNc1c2ccccc2nc2c1[nH]c1ccccc12 | – | inactive | Active | Active | Active | – | 1000 nM | – | 1300 nM | Active |
| CN(C)CCNc1c2ccccc2nc2c1oc1ccccc12 | Active | inactive | Active | – | – | – | – | – | – | – |
| OCCCNc1c2ccccc2nc2c1oc1ccccc12 | – | inactive | Active | Active | – | – | – | – | – | – |
| CN(C)CCNc1c2ccccc2nc2c1[nH]c1ccccc12 | Active | inactive | Active | – | – | – | – | – | – | – |
| CN(C)CCCNc1c2ccccc2nc2c1oc1ccccc12 | Active | inactive | Active | – | – | – | – | – | – | – |
| OCCNc1c2ccccc2nc2c1[nH]c1ccccc12 | – | inactive | Active | Active | – | – | – | – | – | – |
